# Screening results from PubChem BioAssay.
# Most compounds without a hit are left out; they make up all but 4.6% or so of the library.
# Biofilm kill mix: clotrimazole potentiators killing C. albicans biofilm, primary screen, 4-compound mixtures; C. albicans biofilm persisters + clotrimazole, fluorescence viability; primary screen in compound mixtures of four per well; inhibition, % at 7.6 µM; 120,000 tested, 0.02% active;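 active = inhibition above 30.3% in the primary screen of four-compound pools, then above 30% when the compound was retested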;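 also: compounds exposed to preformed 24 h biofilms for 48 h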
#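 Probe or stimulus – Clotrimazole 50 µg/mL co-treatment · System – C. albicans biofilms · Schedule – 24 h biofilm formation, then 48 h compound exposure, 37 °C · Evaluation – percent inhibition of biofilm viability · Technique – 2-h Alamar Blue fluorescence, 535/590 nm excitation/emission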
# Arbovirus inh: antivirals against arbovirus infection, primary screen, cell-based, full library, 10K replicate subset; arbovirus infection cell-based antiviral screen; inhibition, % at 10 µM; 200,000 tested, 0.37% active; AID 1251, 2008; in the data active = inhibition above about 30%
# WT yeast gro inh: growth inhibition of WT strain, primary screen, mitochondrial fusion inhibitor project, WT and mutant strains, chemical genetic. 190,000 tested, 2.1% active. AID 1362, 2008. mitochondrial fusion phenotypic screen. inhibition, % at 10 µM; in the data active = inhibition above about 58%; tested in S. cerevisiae
# NCF1 inh: p47phox/p22phox peptide binding inhibitors, primary screen, biochemical, uHTS, NADPH oxidase regulatory subunit | Neutrophil cytosol factor 1 (Homo sapiens), P14598 | fluorescence polarization, 2 h | inhibition, % at 24.7 µM | 220,000 tested, 0.53% active;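 active = inhibition above about 30%, limit read from the data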
# Target sequence (P14598 whole entry, looked up): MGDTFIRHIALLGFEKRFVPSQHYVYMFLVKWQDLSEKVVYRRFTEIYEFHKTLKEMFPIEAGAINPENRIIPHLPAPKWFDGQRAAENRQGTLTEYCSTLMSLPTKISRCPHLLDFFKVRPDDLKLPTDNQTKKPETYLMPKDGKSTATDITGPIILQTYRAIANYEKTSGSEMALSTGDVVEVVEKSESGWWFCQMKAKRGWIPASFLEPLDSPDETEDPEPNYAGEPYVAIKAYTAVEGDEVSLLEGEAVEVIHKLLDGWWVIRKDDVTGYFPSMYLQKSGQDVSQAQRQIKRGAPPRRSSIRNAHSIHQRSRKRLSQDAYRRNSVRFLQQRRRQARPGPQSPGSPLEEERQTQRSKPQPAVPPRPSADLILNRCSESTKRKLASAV
# Hck Nef HTS: inhibitors of Nef-activated human Hck kinase, primary screen, biochemical, Z-Lyte FRET, 384-well, Hck-YEEI. AID 463187, 2010. Tyrosine-protein kinase HCK (Homo sapiens), P08631. inhibition, % at 20 µM. 220,000 tested, 0.68% active. Recombinant Hck-YEEI plus Nef, Z-Lyte FRET kinase assay;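 active = Hck-Nef kinase inhibition above about 50%, limit read from the data; inactive = inhibition below that limit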
# RAM inhibit: inhibitors of the yeast RAM network, primary screen, dse1pr::URA3 reporter, 5-FOA selection | S. cerevisiae dse1pr::URA3 reporter, 5-FOA growth OD615, 2 d; analog-sensitive cbk1-as2 kinase mutant strain | inhibition, % at 50 µM | 190,000 tested, 1.8% active | AID 868, 2007;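 active = inhibition above a set limit, 3 SD over mean compound inhibition, cut at about 8.4% in these data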;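 also: inhibition rescues growth on 5-FOA so higher OD means more RAM inhibition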
# A number is an active result; n = inactive; x = no result given.
SMILES,Biofilm kill mix,Arbovirus inh,WT yeast gro inh,NCF1 inh,Hck Nef HTS,RAM inhibit
O=C(/C=C/c1ccco1)Nc1ccccc1C(=O)Nc1cccc(C(=O)O)c1,n,x,x,n,n,x
CCOC(=O)c1ccc(NC(=O)Cn2nnc(-c3ccc(F)cc3)n2)cc1,x,n,n,n,n,n
COc1cccc(OC)c1OCCCOc1ccc(C)cc1Br,n,n,67,n,n,n
Fc1ccc(C(CCCn2nnc(-c3cccnc3)n2)c2ccc(F)cc2)cc1,x,n,61,n,n,10.0
CCOC(=O)c1csc(NC(=O)CC2CCCC2)n1,n,30.2,n,n,n,n
CCN(CC)CCNC(=O)c1cccc(NC(=O)C(=O)c2cc(Br)ccc2NC(C)=O)c1,n,n,n,n,n,n
O=[N+]([O-])/C=C\c1ccc(N2CCCC2)c(F)c1,n,n,n,36,n,n
Cc1nn(-c2ccccc2)c2c1C1(C(=O)N(C)c3ccccc31)C(C#N)=C(N)O2 (stereo not given),x,n,n,n,n,9.8
O=C(CSc1n[nH]c(-c2ccccc2F)n1)NCC(=O)Nc1ccc(F)c(F)c1F,n,n,n,n,n,n
CC(C)c1nc(N2CCN(C(=O)c3ccco3)CC2)c2c3c(sc2n1)CCCC3,x,n,81,n,n,n
O=c1c2c3c(sc2n2cnnc2n1CCc1ccccc1)CCCC3,x,n,n,n,n,8.9
COc1ccc(Nc2nnc(SCC3CCCCO3)s2)cc1 (stereo not given),n,n,n,n,n,n
COc1ccc(N2CCN(c3oc(Cc4ccccc4)nc3C#N)CC2)cc1,x,n,n,n,n,11
COc1cccc(N=c2oc3ccccc3cc2-c2nc3ccccc3[nH]2)c1,x,n,n,n,n,n
Cc1ccc(-c2[nH]ncc2CNCCc2cnn(-c3ccccc3)c2)cc1C,n,x,x,n,n,x
COc1cc(/C=C2\SC(=S)N(Nc3ncc(C(F)(F)F)cc3Cl)C2=O)ccc1O,x,n,83.2,n,n,n
Fc1cc(Br)ccc1NC(=S)Nc1ccccc1,n,n,n,n,n,n
CN1CCN(C(=S)NC(=O)c2ccc(Cl)cc2)CC1,n,81,n,n,n,n
Clc1ccc(-c2csc3ncnc(N4CCc5ccccc5C4)c23)cc1,n,n,64.8,n,n,n
Cc1ccccc1/C=N/n1c(-c2cc(-c3ccccc3)n[nH]2)n[nH]c1=S,n,x,x,n,n,x
O=c1/c(=C/c2ccc(O)cc2)sc2n1CCCN=2,x,46.8,n,n,n,n
COc1cc(OC)cc(C(=O)N[C@H](C(=O)OCC(=O)Nc2ccc(OC)c(OC)c2)C(C)C)c1,n,n,n,n,n,n
O=C(CCOc1ccccc1)Nc1nnc(-c2ccc3c(c2)OCCO3)o1,n,n,n,n,n,n
Cc1nc2ccccn2c(=O)c1CCN1CCC(C(=O)c2ccc(F)cc2)CC1,n,n,n,n,n,n
Clc1ccc(CN2CCN(c3ncnc4scc(-c5cccs5)c34)CC2)cc1,x,n,60.3,n,n,n
SMILES,Biofilm kill mix,Arbovirus inh,WT yeast gro inh,NCF1 inh,Hck Nef HTS,RAM inhibit
CCC(CC)N=C1NS(=O)(=O)c2cc([N+](=O)[O-])ccc21,n,n,n,n,n,n
Cc1ccc(C#CC[N+]2(C)CCCCC2)cc1,n,x,x,n,n,x
O=C(/C=C/c1ccccc1)NC(NC(=S)Nc1ccc(Cl)cc1)C(Cl)(Cl)Cl (stereo not given),x,n,n,n,n,10.2
CCOc1ccc(NC(=O)C2CC(=O)N(C(C)C)C2)cc1 (stereo not given),x,n,63,n,n,n
CCc1ccc(NC(=S)NCc2ccccc2)cc1,n,n,69.9,n,n,n
Cc1nnc(SCC(=O)NC2CC2)n1CC1CCCO1 (stereo not given),n,n,n,n,n,n
CCOC(=O)CN(C(=O)CSc1nnc2c(n1)[nH]c1c(C)cc(C)cc12)c1ccccc1,x,n,n,n,n,8.9
